In ChEMBL document CHEMBL3045743, “Synthesis and herbicidal activity of isoindoline-1,3-dione substituted benzoxazinone derivatives containing a carboxylic ester group” (J Agric Food Chem, 2009):

Key:
Format in all cases: functional
Abutilon theophrasti [1] = assay: Pre-emergence herbicidal activity against Abutilon theophrasti (velvetleaf) assessed as growth inhibition at 75 g.a.i./ha applied 24 hr after seeds were sown measured after 15 days; details: read-out: GI
How it was run: (§1)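 Weeds sown 5 mm deep in pots of greenhouse clay soil (pH 6.5, 37.5% clay, CEC 12.9 cmol/kg) and grown at 22-25 °C. Water-diluted formulation was applied pre-emergence 24 h after sowing. Untreated and DMF solvent controls were included. Growth inhibition was visually rated in % against untreated controls after 15 days, as the mean of triplicates.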

Amaranthus [2] = assay: Pre-emergence herbicidal activity against Amaranthus ascendens assessed as growth inhibition at 75 g.a.i./ha applied 24 hr after seeds were sown measured after 15 days; details: read-out: GI; how it was run: as §1
Setaria viridis [3] = assay: Post-emergence herbicidal activity against Setaria viridis (green foxtail) assessed as growth inhibition at 75 g.a.i./ha applied at one-leaf stage measured after 15 days; details: 360 h, read-out: GI
How it was run: (§2)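 Pot-grown weeds sown 5 mm deep in greenhouse clay soil (pH 6.5, 1.7% organic matter, CEC 12.9 cmol/kg) at 22-25 °C. Stock diluted with water and sprayed post-emergence: dicots at 2-leaf stage, monocots at 1-leaf stage. Untreated and DMF solvent controls were included. % growth inhibition was scored visually versus untreated controls after 15 days. Triplicates averaged.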

Digitaria sanguinalis [4] = assay: Post-emergence herbicidal activity against Digitaria sanguinalis (hairy crabgrass) assessed as growth inhibition at 75 g.a.i./ha applied at one-leaf stage measured after 15 days; details: 360 h, read-out: GI; how it was run: as §2
Chenopodium album [5] = assay: Pre-emergence herbicidal activity against Chenopodium album assessed as growth inhibition at 75 g.a.i./ha applied 24 hr after seeds were sown measured after 15 days; details: read-out: GI; how it was run: as §1
Abutilon theophrasti [6] = assay: Post-emergence herbicidal activity against Abutilon theophrasti (velvetleaf) assessed as growth inhibition at 75 g.a.i./ha applied at two-leaf stage measured after 15 days; details: 360 h, read-out: GI; how it was run: as §2
Echinochloa crus-galli [7] = assay: Post-emergence herbicidal activity against Echinochloa crus-galli (barnyard grass) assessed as growth inhibition at 75 g.a.i./ha applied at one-leaf stage measured after 15 days; details: 360 h, read-out: GI; how it was run: as §2
Amaranthus [8] = assay: Post-emergence herbicidal activity against Amaranthus ascendens assessed as growth inhibition at 75 g.a.i./ha applied at two-leaf stage measured after 15 days; details: 360 h, read-out: GI; how it was run: as §2
Echinochloa crus-galli [9] = assay: Pre-emergence herbicidal activity against Echinochloa crus-galli (barnyard grass) assessed as growth inhibition at 75 g.a.i./ha applied 24 hr after seeds were sown measured after 15 days; details: read-out: GI; how it was run: as §1
Digitaria sanguinalis [10] = assay: Pre-emergence herbicidal activity against Digitaria sanguinalis (hairy crabgrass) assessed as growth inhibition at 75 g.a.i./ha applied 24 hr after seeds were sown measured after 15 days; details: read-out: GI; how it was run: as §1
Setaria viridis [11] = assay: Pre-emergence herbicidal activity against Setaria viridis (green foxtail) assessed as growth inhibition at 75 g.a.i./ha applied 24 hr after seeds were sown measured after 15 days; details: read-out: GI
How it was run: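 Preliminary pre-emergence screen at a single rate of 75 g a.i./ha. Stock diluted with water and sprayed on greenhouse pots 24 h after seeds were sown 5 mm deep in clay soil (pH 6.5, 1.7% organic matter); grown at 22-25 °C. Untreated and DMF solvent controls included; triplicate. Visual % growth inhibition vs untreated after 15 days, averaged and banded (>80% top band).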

Chenopodium album [12] = assay: Post-emergence herbicidal activity against Chenopodium album assessed as growth inhibition at 75 g.a.i./ha applied at two-leaf stage measured after 15 days; details: 360 h, read-out: GI; how it was run: as §2

SMILES	inhibition of growth at 75 g/ha (Abutilon theophrasti [1])	inhibition of growth at 75 g/ha (Amaranthus [2])	inhibition of growth at 75 g/ha (Setaria viridis [3])	inhibition of growth at 75 g/ha (Digitaria sanguinalis [4])	inhibition of growth at 75 g/ha (Chenopodium album [5])	inhibition of growth at 75 g/ha (Abutilon theophrasti [6])	inhibition of growth at 75 g/ha (Echinochloa crus-galli [7])	inhibition of growth at 75 g/ha (Amaranthus [8])	inhibition of growth at 75 g/ha (Echinochloa crus-galli [9])	inhibition of growth at 75 g/ha (Digitaria sanguinalis [10])	inhibition of growth at 75 g/ha (Setaria viridis [11])	inhibition of growth at 75 g/ha (Chenopodium album [12])
CCOC(=O)C(c1ccccc1)N1C(=O)C(C)Oc2cc(F)c(N3C(=O)C4=C(CCCC4)C3=O)cc21 (stereo unspecified)	50%	50%	50%	50%	50%	> 80%	< 50%	> 80%	> 80%	> 80%	> 80%	> 80%
CCOC(=O)C(c1ccccc1)N1C(=O)COc2cc(F)c(N3C(=O)C4=C(CCCC4)C3=O)cc21 (stereo unspecified)	50%	> 80%	> 80%	> 80%	> 80%	> 80%	50%	> 80%	< 50%	50%	50%	> 80%
C#CCN1C(=O)COc2cc(F)c(N3C(=O)c4ccc(F)cc4C3=O)cc21	> 80%	> 80%	> 80%	> 80%	> 80%	> 80%	> 80%	> 80%	> 80%	> 80%	> 80%	> 80%
COC(=O)C(C)N1C(=O)COc2cc(F)c(N3C(=O)C4=C(CCCC4)C3=O)cc21 (stereo unspecified)	> 80%	50%	> 80%	> 80%	50%	> 80%	> 80%	> 80%	< 50%	< 50%	< 50%	> 80%
CCOC(=O)CN1C(=O)COc2cc(F)c(N3C(=O)c4ccccc4C3=O)cc21	50%	50%	< 50%	< 50%	50%	> 80%	< 50%	> 80%	< 50%	< 50%	< 50%	> 80%
CCOC(=O)C(C)N1C(=O)COc2cc(F)c(N3C(=O)c4cc(Cl)c(Cl)cc4C3=O)cc21 (stereo unspecified)	< 50%	< 50%	< 50%	< 50%	< 50%	< 50%	< 50%	< 50%	< 50%	< 50%	< 50%	50%
CCOC(=O)CN1C(=O)COc2cc(N3C(=O)c4ccccc4C3=O)c(F)cc21	< 50%	< 50%	< 50%	< 50%	< 50%	< 50%	< 50%	< 50%	< 50%	< 50%	< 50%	< 50%
CCOC(=O)CN1C(=O)COc2cc(F)c(N3C(=O)c4cc(Cl)c(Cl)cc4C3=O)cc21	< 50%	< 50%	< 50%	< 50%	< 50%	50%	< 50%	50%	< 50%	< 50%	< 50%	50%
